In ChEMBL document CHEMBL4138242, “Synthesis and antibacterial evaluation of novel cationic chalcone derivatives possessing broad spectrum antibacterial activity” (Eur J Med Chem, 2018):
The source made the active and inactive calls.

What was measured:
Escherichia coli [1] = experiment: Antibacterial activity against drug-resistant NDM1 producing Escherichia coli clinical isolate Ecl-14-58 after 16 to 20 hrs by broth microdilution method; format: functional
How it was run: (§1)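 CLSI broth microdilution in Mueller-Hinton broth. A 4-6 h culture was diluted to about 10⁶ CFU/mL and mixed 1:1 with compound dilutions prepared at 256 to 0.5 µg/mL from aqueous stocks. Plates were incubated at 37 °C for 16-20 h and read visually for MIC. Each concentration was run in duplicate, and the experiment was repeated at least twice. Vancomycin and meropenem were comparators.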

Klebsiella pneumoniae [2] = experiment: Antibacterial activity against drug-resistant carbapenemase producing Klebsiella pneumoniae clinical isolate KP-13-54 after 16 to 20 hrs by broth microdilution method; format: functional; how it was run: as §1
Escherichia coli [3] = experiment: Antibacterial activity against Escherichia coli ATCC 25922 after 16 to 20 hrs by broth microdilution method; format: functional
How it was run: (§2)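 Broth microdilution per CLSI. Bacteria grown 4-6 h (about 10⁸ CFU/mL), then diluted to about 10⁶ CFU/mL. Medium: Mueller-Hinton broth, except Luria-Bertani broth for E. coli. Compounds in sterile water, twofold series 256-0.5 µg/mL, mixed 1:1 with inoculum, 37 °C for 16-20 h. MIC is the lowest concentration without visible growth. Duplicate wells; experiment repeated at least twice.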

Escherichia coli [4] = experiment: Antibacterial activity against drug-resistant NDM1 producing Escherichia coli clinical isolate CF-13-61 after 16 to 20 hrs by broth microdilution method; format: functional; how it was run: as §1
Escherichia coli [5] = experiment: Induction of inner membrane permeabilization in Escherichia coli ATCC 25922 at 10 to 20 ug/ml measured every 2 mins for 12 mins by propidium iodide staining-based fluorescence assay; format: functional, organism-based
How it was run: (§3)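 Mid-log cells (~10⁸ CFU/mL) were suspended in PBS (S. aureus) or HEPES/glucose/KCl (E. coli). They were preincubated with propidium iodide for 30 min (S. aureus) or 40 min (E. coli), and baseline fluorescence was read for 8 min. Compound was added to 20 µg/mL final, and fluorescence (ex 535/em 617 nm) was read every 2 min for 12 min.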

Escherichia coli [6] = experiment: Antibacterial activity against drug-resistant NDM1 producing Escherichia coli clinical isolate KP-13-58 after 16 to 20 hrs by broth microdilution method; format: functional; how it was run: as §1
Staphylococcus aureus [7] = experiment: Antibacterial activity against methicillin-resistant Staphylococcus aureus clinical isolate 1105183 cono7 after 16 to 20 hrs by broth microdilution method; format: functional; how it was run: as §1
Escherichia coli [8] = experiment: Induction of cytoplasmic membrane depolarization in Escherichia coli ATCC 25922 at 10 to 20 ug/ml measured every 2 mins for 12 mins by DiSC35 dye-based fluorescence assay; format: functional, organism-based
How it was run: (§4)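 Mid-log cells (~10⁸ CFU/mL) were suspended in PBS (S. aureus) or HEPES/glucose/KCl with EDTA (E. coli). They were preloaded with DiSC3(5) for 30 min (S. aureus) or 40 min (E. coli), and baseline fluorescence was read for 8 min. Compound was added to 20 µg/mL final, and fluorescence (ex 622/em 670 nm) was read every 2 min for 12 min. Water served as control.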

Klebsiella pneumoniae [9] = experiment: Antibacterial activity against drug-resistant carbapenemase producing Klebsiella pneumoniae clinical isolate KP-14-45 after 16 to 20 hrs by broth microdilution method; format: functional; how it was run: as §1
Escherichia coli [10] = experiment: Antibacterial activity against drug-resistant NDM1 producing Escherichia coli clinical isolate EC-13-49 after 16 to 20 hrs by broth microdilution method; format: functional; how it was run: as §1
Staphylococcus aureus [11] = experiment: Antibacterial activity against methicillin-resistant Staphylococcus aureus clinical isolate 20130911034sau after 16 to 20 hrs by broth microdilution method; format: functional; how it was run: as §1
Staphylococcus aureus [12] = experiment: Antibacterial activity against methicillin-resistant Staphylococcus aureus clinical isolate 20131012632sau after 16 to 20 hrs by broth microdilution method; format: functional; how it was run: as §1
Klebsiella pneumoniae [13] = experiment: Antibacterial activity against drug-resistant carbapenemase producing Klebsiella pneumoniae clinical isolate KP-14-8 after 16 to 20 hrs by broth microdilution method; format: functional; how it was run: as §1
Escherichia coli [14] = experiment: Antibacterial activity against drug-resistant NDM1 producing Escherichia coli clinical isolate 1460 after 16 to 20 hrs by broth microdilution method; format: functional; how it was run: as §1
Klebsiella pneumoniae [15] = experiment: Antibacterial activity against drug-resistant carbapenemase producing Klebsiella pneumoniae clinical isolate KP-14-1 after 16 to 20 hrs by broth microdilution method; format: functional; how it was run: as §1
Klebsiella pneumoniae [16] = experiment: Antibacterial activity against drug-resistant carbapenemase producing Klebsiella pneumoniae clinical isolate KP-13-55 after 16 to 20 hrs by broth microdilution method; format: functional; how it was run: as §1
Klebsiella pneumoniae [17] = experiment: Antibacterial activity against drug-resistant carbapenemase producing Klebsiella pneumoniae clinical isolate KP-14-5 after 16 to 20 hrs by broth microdilution method; format: functional; how it was run: as §1
Staphylococcus aureus [18] = experiment: Antibacterial activity against methicillin-resistant Staphylococcus aureus clinical isolate 0906202 after 16 to 20 hrs by broth microdilution method; format: functional; how it was run: as §1
Escherichia coli [19] = experiment: Antibacterial activity against drug-resistant NDM1 producing Escherichia coli clinical isolate EC-14-54 after 16 to 20 hrs by broth microdilution method; format: functional; how it was run: as §1
Klebsiella pneumoniae [20] = experiment: Antibacterial activity against drug-resistant carbapenemase producing Klebsiella pneumoniae clinical isolate KP-14-3 after 16 to 20 hrs by broth microdilution method; format: functional; how it was run: as §1
Staphylococcus aureus [21] = experiment: Antibacterial activity against methicillin-resistant Staphylococcus aureus clinical isolate 1-may after 16 to 20 hrs by broth microdilution method; format: functional; how it was run: as §1
Staphylococcus aureus [22] = experiment: Induction of inner membrane permeabilization in Staphylococcus aureus ATCC 29213 at 10 to 20 ug/ml measured every 2 mins for 12 mins by propidium iodide staining-based fluorescence assay; format: functional, organism-based; how it was run: as §3
Klebsiella pneumoniae [23] = experiment: Antibacterial activity against drug-resistant carbapenemase producing Klebsiella pneumoniae clinical isolate KP-13-45 after 16 to 20 hrs by broth microdilution method; format: functional; how it was run: as §1
[24] = Hemolytic activity in sheep RBC after 1 hr; format: ADME, cell-based, Ovis aries, Erythrocyte; conditions: sheep red blood cells (erythrocytes)
How it was run: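 Sheep red blood cells (150 µL suspension) mixed with 50 µL of compound dilutions (5120-10 µg/mL), 1 h at 37 °C, then centrifuged. Supernatant read at 540 nm. Percent hemolysis calculated relative to RBC-only control (0%) and 0.1% Triton X-100 (100%).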

Salmonella enterica = experiment: Antibacterial activity against Salmonella enterica ATCC 13076 after 16 to 20 hrs by broth microdilution method; format: functional; how it was run: as §2
Staphylococcus aureus [25] = experiment: Antibacterial activity against methicillin-resistant Staphylococcus aureus clinical isolate 1104060 after 16 to 20 hrs by broth microdilution method; format: functional; how it was run: as §1
Staphylococcus aureus [26] = experiment: Antibacterial activity against Staphylococcus aureus ATCC 29213 after 16 to 20 hrs by broth microdilution method; format: functional; how it was run: as §2
Staphylococcus aureus [27] = experiment: Induction of cytoplasmic membrane depolarization in Staphylococcus aureus ATCC 29213 at 10 to 20 ug/ml measured every 2 mins for 12 mins by DiSC35 dye-based fluorescence assay; format: functional, organism-based; how it was run: as §4
Escherichia coli [28] = experiment: Antibacterial activity against drug-resistant NDM1 producing Escherichia coli clinical isolate Ecl-13-62 after 16 to 20 hrs by broth microdilution method; format: functional; how it was run: as §1
Klebsiella pneumoniae [29] = experiment: Antibacterial activity against drug-resistant carbapenemase producing Klebsiella pneumoniae clinical isolate KP-14-2 after 16 to 20 hrs by broth microdilution method; format: functional; how it was run: as §1
Escherichia coli [30] = experiment: Antibacterial activity against drug-resistant NDM1 producing Escherichia coli clinical isolate CF-15-61 after 16 to 20 hrs by broth microdilution method; format: functional; how it was run: as §1
Klebsiella pneumoniae [31] = experiment: Antibacterial activity against drug-resistant carbapenemase producing Klebsiella pneumoniae clinical isolate KP-14-4 after 16 to 20 hrs by broth microdilution method; format: functional; how it was run: as §1
Staphylococcus aureus [32] = experiment: Antibacterial activity against methicillin-resistant Staphylococcus aureus clinical isolate 1207007 after 16 to 20 hrs by broth microdilution method; format: functional; how it was run: as §1
Staphylococcus aureus [33] = experiment: Antibacterial activity against methicillin-resistant Staphylococcus aureus clinical isolate 1208143 after 16 to 20 hrs by broth microdilution method; format: functional; how it was run: as §1
Escherichia coli [34] = experiment: Antibacterial activity against drug-resistant NDM1 producing Escherichia coli clinical isolate EA-14-61 after 16 to 20 hrs by broth microdilution method; format: functional; how it was run: as §1
Klebsiella pneumoniae [35] = experiment: Antibacterial activity against drug-resistant carbapenemase producing Klebsiella pneumoniae clinical isolate EC-13-23 after 16 to 20 hrs by broth microdilution method; format: functional; how it was run: as §1
Escherichia coli [36] = experiment: Antibacterial activity against drug-resistant NDM1 producing Escherichia coli clinical isolate Ecl-14-59 after 16 to 20 hrs by broth microdilution method; format: functional; how it was run: as §1
Escherichia coli [37] = experiment: Antibacterial activity against drug-resistant NDM1 producing Escherichia coli clinical isolate SM-15-84 after 16 to 20 hrs by broth microdilution method; format: functional; how it was run: as §1
Escherichia coli [38] = experiment: Antibacterial activity against drug-resistant NDM1 producing Escherichia coli clinical isolate Ecl-14-56 after 16 to 20 hrs by broth microdilution method; format: functional; how it was run: as §1
Enterococcus faecalis = experiment: Antibacterial activity against Enterococcus faecalis ATCC 29212 after 16 to 20 hrs by broth microdilution method; format: functional; how it was run: as §2
Klebsiella pneumoniae [39] = experiment: Antibacterial activity against drug-resistant carbapenemase producing Klebsiella pneumoniae clinical isolate KP-14-18 after 16 to 20 hrs by broth microdilution method; format: functional; how it was run: as §1
Staphylococcus aureus [40] = experiment: Antibacterial activity against methicillin-resistant Staphylococcus aureus clinical isolate 0831010 after 16 to 20 hrs by broth microdilution method; format: functional; how it was run: as §1

CCCCCCCC[N+](C)(C)CC(=O)Nc1ccc(C(=O)/C=C/c2ccc(C)cc2)cc1.[Cl-]
8 µg/mL: MIC (Klebsiella pneumoniae [2]) | MIC (Escherichia coli [14]) | MIC (Klebsiella pneumoniae [15]) | MIC (Escherichia coli [19]) | MIC (Klebsiella pneumoniae [20]) | MIC (Salmonella enterica) | MIC (Escherichia coli [28])
4 µg/mL: MIC (Escherichia coli [1]) | MIC (Escherichia coli [3]) | MIC (Klebsiella pneumoniae [9]) | MIC (Escherichia coli [10]) | MIC (Klebsiella pneumoniae [13]) | MIC (Klebsiella pneumoniae [17]) | MIC (Staphylococcus aureus [18]) | MIC (Klebsiella pneumoniae [23]) | MIC (Staphylococcus aureus [25]) | MIC (Escherichia coli [30]) | MIC (Klebsiella pneumoniae [31]) | MIC (Escherichia coli [34]) | MIC (Klebsiella pneumoniae [35]) | MIC (Escherichia coli [36]) | MIC (Escherichia coli [38])
16 µg/mL: MIC (Klebsiella pneumoniae [16]) | MIC (Klebsiella pneumoniae [29]) | MIC (Klebsiella pneumoniae [39])
1 µg/mL: MIC (Staphylococcus aureus [7]) | MIC (Staphylococcus aureus [21]) | MIC (Staphylococcus aureus [26]) | MIC (Escherichia coli [37]) | MIC (Enterococcus faecalis)
2 µg/mL: MIC (Escherichia coli [6]) | MIC (Staphylococcus aureus [12]) | MIC (Staphylococcus aureus [33])
active: Activity (Escherichia coli [5]) | Activity (Escherichia coli [8]) | Activity (Staphylococcus aureus [22]) | Activity (Staphylococcus aureus [27])
0.5 µg/mL: MIC (Staphylococcus aureus [11]) | MIC (Staphylococcus aureus [32]) | MIC (Staphylococcus aureus [40])
153 µg/mL: HC50 at 1 h [24]
32 µg/mL: MIC (Escherichia coli [4])

CCCCCCCC[N+](C)(C)CC(=O)Nc1ccc(C(=O)/C=C/c2ccc3ccccc3c2)cc1.[Cl-]
32 µg/mL: MIC (Staphylococcus aureus [18]) | MIC (Klebsiella pneumoniae [31])
2 µg/mL: MIC (Escherichia coli [6]) | MIC (Staphylococcus aureus [21]) | MIC (Staphylococcus aureus [26]) | MIC (Staphylococcus aureus [32]) | MIC (Staphylococcus aureus [33]) | MIC (Enterococcus faecalis)
128 µg/mL: MIC (Escherichia coli [37])
16 µg/mL: MIC (Escherichia coli [1]) | MIC (Klebsiella pneumoniae [2]) | MIC (Escherichia coli [10]) | MIC (Klebsiella pneumoniae [13]) | MIC (Escherichia coli [14]) | MIC (Klebsiella pneumoniae [17]) | MIC (Klebsiella pneumoniae [20]) | MIC (Klebsiella pneumoniae [23]) | MIC (Staphylococcus aureus [25]) | MIC (Escherichia coli [30]) | MIC (Escherichia coli [36])
374 µg/mL: HC50 at 1 h [24]
1 µg/mL: MIC (Escherichia coli [4]) | MIC (Staphylococcus aureus [7]) | MIC (Staphylococcus aureus [11]) | MIC (Escherichia coli [19]) | MIC (Staphylococcus aureus [40])
8 µg/mL: MIC (Escherichia coli [3]) | MIC (Staphylococcus aureus [12]) | MIC (Salmonella enterica) | MIC (Escherichia coli [28]) | MIC (Escherichia coli [34]) | MIC (Klebsiella pneumoniae [35]) | MIC (Escherichia coli [38])
active: Activity (Escherichia coli [5]) | Activity (Escherichia coli [8]) | Activity (Staphylococcus aureus [22]) | Activity (Staphylococcus aureus [27])
> 128 µg/mL: MIC (Klebsiella pneumoniae [9]) | MIC (Klebsiella pneumoniae [15]) | MIC (Klebsiella pneumoniae [16]) | MIC (Klebsiella pneumoniae [29]) | MIC (Klebsiella pneumoniae [39])
